Measured values from ChEMBL document CHEMBL1255347, “Multiclonal outbreak of Klebsiella pneumoniae producing extended-spectrum beta-lactamase CTX-M-2 and novel variant CTX-M-59 in a neonatal intensive care unit in Brazil” (2008).
Converted amounts (≈) assume the structure as drawn.

Experiments:
Klebsiella pneumoniae [1] = test: Antimicrobial activity against CTX-M-2 producing Klebsiella pneumoniae with PFGE pulsotype A by Etest; assay type: functional
In short: (§1)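 Clinical K. pneumoniae isolates from a neonatal ICU outbreak near São Paulo were typed by XbaI PFGE using Tenover criteria. Cultures were grown in LB broth at 37°C. Etest MICs followed the manufacturer's instructions, with cefotaxime and ceftazidime each tested with and without clavulanic acid.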

Klebsiella pneumoniae [2] = test: Antimicrobial activity against CTX-M-2 producing Klebsiella pneumoniae with PFGE pulsotype B by Etest; assay type: functional; in short: as §1
Klebsiella pneumoniae [3] = test: Antimicrobial activity against CTX-M-59 producing Klebsiella pneumoniae with PFGE pulsotype C by Etest; assay type: functional
Klebsiella pneumoniae [4] = test: Antimicrobial activity against SHV-5 producing Klebsiella pneumoniae with PFGE pulsotype D by Etest; assay type: functional; in short: as §1
Klebsiella pneumoniae [5] = test: Antimicrobial activity against CTX-M-59 producing Klebsiella pneumoniae with PFGE pulsotype E by Etest; assay type: functional
Klebsiella pneumoniae [6] = test: Antimicrobial activity against CTX-M-2 producing Klebsiella pneumoniae with PFGE pulsotype F by Etest; assay type: functional
Klebsiella pneumoniae [7] = test: Antimicrobial activity against CTX-M-59 producing Klebsiella pneumoniae with PFGE pulsotype G by Etest; assay type: functional; in short: as §1
Klebsiella pneumoniae [8] = test: Antimicrobial activity against CTX-M-2 producing Klebsiella pneumoniae with PFGE pulsotype H by Etest; assay type: functional; in short: as §1
Klebsiella pneumoniae [9] = test: Antimicrobial activity against CTX-M-2 producing Klebsiella pneumoniae with PFGE pulsotype I by Etest; assay type: functional
Klebsiella pneumoniae [10] = test: Antimicrobial activity against CTX-M-2 producing Klebsiella pneumoniae with PFGE pulsotype J by Etest; assay type: functional
Escherichia coli [11] = test: Antimicrobial activity against Escherichia coli str. K-12 substr. DH10B harboring plasmid CTX-M-2; assay type: functional; conditions: K-12 DH10B
In short: (§2)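 blaCTX-M PCR products were cut with XbaI/BamHI and cloned into pBC-SK(−), then electroporated into E. coli DH10B. Transformants were selected on LB agar with ampicillin 50 μg/ml and chloramphenicol 30 μg/ml, and sequences were confirmed. These clones were used for β-lactam MICs, with and without clavulanic acid.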

Escherichia coli [12] = test: Antimicrobial activity against Escherichia coli str. K-12 substr. DH10B harboring plasmid CTX-M-2 in presence of clavulanic acid; assay type: functional; conditions: K-12 DH10B; in short: as §2
Escherichia coli [13] = test: Antimicrobial activity against Escherichia coli str. K-12 substr. DH10B harboring plasmid CTX-M-59; assay type: functional; conditions: K-12 DH10B; in short: as §2
Escherichia coli [14] = test: Antimicrobial activity against Escherichia coli str. K-12 substr. DH10B harboring plasmid CTX-M-59 in presence of clavulanic acid; assay type: functional; conditions: K-12 DH10B; in short: as §2
Klebsiella pneumoniae [15] = test: Antimicrobial activity against CTX-M-2 and TEM-1 producing Klebsiella pneumoniae transconjugants/transformants with PFGE pulsotype A by Etest; assay type: functional
In short: (§3)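 The recipient was E. coli XL1-Blue Rifr NAr. Plasmids moved by broth mating, with transconjugants selected on LB agar containing ampicillin, rifampin and nalidixic acid, each at 50 μg/ml. Where mating failed, alkaline-lysis plasmid extracts were electroporated and selected on ampicillin 50 μg/ml. β-lactam MICs were read by Etest, with and without clavulanic acid.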

Klebsiella pneumoniae [16] = test: Antimicrobial activity against CTX-M-2 and TEM-1 producing Klebsiella pneumoniae transconjugants/transformants with PFGE pulsotype B by Etest; assay type: functional; in short: as §3
Klebsiella pneumoniae [17] = test: Antimicrobial activity against CTX-M-59 and TEM-1 producing Klebsiella pneumoniae transconjugants/transformants with PFGE pulsotype C by Etest; assay type: functional; in short: as §3
Klebsiella pneumoniae [18] = test: Antimicrobial activity against SHV-5 producing Klebsiella pneumoniae transconjugants/transformants with PFGE pulsotype D by Etest; assay type: functional; in short: as §3
Klebsiella pneumoniae [19] = test: Antimicrobial activity against CTX-M-59 and TEM-1 producing Klebsiella pneumoniae transconjugants/transformants with PFGE pulsotype E by Etest; assay type: functional; in short: as §3
Klebsiella pneumoniae [20] = test: Antimicrobial activity against CTX-M-2 and TEM-1 producing Klebsiella pneumoniae transconjugants/transformants with PFGE pulsotype F by Etest; assay type: functional; in short: as §3
Klebsiella pneumoniae [21] = test: Antimicrobial activity against CTX-M-59 and TEM-1 producing Klebsiella pneumoniae transconjugants/transformants with PFGE pulsotype G by Etest; assay type: functional; in short: as §3
Klebsiella pneumoniae [22] = test: Antimicrobial activity against CTX-M-2 and TEM-1 producing Klebsiella pneumoniae transconjugants/transformants with PFGE pulsotype H by Etest; assay type: functional; in short: as §3
Klebsiella pneumoniae [23] = test: Antimicrobial activity against CTX-M-2 and TEM-1 producing Klebsiella pneumoniae transconjugants/transformants with PFGE pulsotype I by Etest; assay type: functional; in short: as §3
Klebsiella pneumoniae [24] = test: Antimicrobial activity against CTX-M-2 and TEM-1 producing Klebsiella pneumoniae transconjugants/transformants with PFGE pulsotype J by Etest; assay type: functional; in short: as §3
Klebsiella pneumoniae [25] = test: Antimicrobial activity against CTX-M-2 and TEM-1 producing Klebsiella pneumoniae transconjugants/transformants with PFGE pulsotype B by Etest in presence of clavulanic acid; assay type: functional; in short: as §3
Klebsiella pneumoniae [26] = test: Antimicrobial activity against CTX-M-59 and TEM-1 producing Klebsiella pneumoniae transconjugants/transformants with PFGE pulsotype C by Etest in presence of clavulanic acid; assay type: functional; in short: as §3
Klebsiella pneumoniae [27] = test: Antimicrobial activity against SHV-5 producing Klebsiella pneumoniae transconjugants/transformants with PFGE pulsotype D by Etest in presence of clavulanic acid; assay type: functional; in short: as §3
Klebsiella pneumoniae [28] = test: Antimicrobial activity against CTX-M-59 and TEM-1 producing Klebsiella pneumoniae transconjugants/transformants with PFGE pulsotype E by Etest in presence of clavulanic acid; assay type: functional; in short: as §3
Klebsiella pneumoniae [29] = test: Antimicrobial activity against CTX-M-2 and TEM-1 producing Klebsiella pneumoniae transconjugants/transformants with PFGE pulsotype F by Etest in presence of clavulanic acid; assay type: functional; in short: as §3
Klebsiella pneumoniae [30] = test: Antimicrobial activity against CTX-M-59 and TEM-1 producing Klebsiella pneumoniae transconjugants/transformants with PFGE pulsotype G by Etest in presence of clavulanic acid; assay type: functional; in short: as §3
Klebsiella pneumoniae [31] = test: Antimicrobial activity against CTX-M-2 and TEM-1 producing Klebsiella pneumoniae transconjugants/transformants with PFGE pulsotype H by Etest in presence of clavulanic acid; assay type: functional
Klebsiella pneumoniae [32] = test: Antimicrobial activity against CTX-M-2 and TEM-1 producing Klebsiella pneumoniae transconjugants/transformants with PFGE pulsotype I by Etest in presence of clavulanic acid; assay type: functional; in short: as §3
Klebsiella pneumoniae [33] = test: Antimicrobial activity against CTX-M-2 and TEM-1 producing Klebsiella pneumoniae transconjugants/transformants with PFGE pulsotype J by Etest in presence of clavulanic acid; assay type: functional; in short: as §3
Klebsiella pneumoniae [34] = test: Antimicrobial activity against CTX-M-2 producing Klebsiella pneumoniae with PFGE pulsotype A by Etest in presence of clavulanic acid; assay type: functional; in short: as §1
Klebsiella pneumoniae [35] = test: Antimicrobial activity against CTX-M-2 producing Klebsiella pneumoniae with PFGE pulsotype B by Etest in presence of clavulanic acid; assay type: functional; in short: as §1
Klebsiella pneumoniae [36] = test: Antimicrobial activity against CTX-M-59 producing Klebsiella pneumoniae with PFGE pulsotype C by Etest in presence of clavulanic acid; assay type: functional; in short: as §1
Klebsiella pneumoniae [37] = test: Antimicrobial activity against SHV-5 producing Klebsiella pneumoniae with PFGE pulsotype D by Etest in presence of clavulanic acid; assay type: functional
Klebsiella pneumoniae [38] = test: Antimicrobial activity against CTX-M-59 producing Klebsiella pneumoniae with PFGE pulsotype E by Etest in presence of clavulanic acid; assay type: functional
In short: (§4)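 MICs were determined by Etest strips following the manufacturer's instructions, using cefotaxime and ceftazidime each combined with clavulanic acid. The test strains were clinical NICU outbreak isolates confirmed as ESBL producers by disk diffusion. Pulsotypes were assigned by XbaI PFGE using Tenover relatedness criteria. Cultures were routinely grown in LB broth at 37°C.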

Klebsiella pneumoniae [39] = test: Antimicrobial activity against CTX-M-2 producing Klebsiella pneumoniae with PFGE pulsotype F by Etest in presence of clavulanic acid; assay type: functional; in short: as §1
Klebsiella pneumoniae [40] = test: Antimicrobial activity against CTX-M-59 producing Klebsiella pneumoniae with PFGE pulsotype G by Etest in presence of clavulanic acid; assay type: functional; in short: as §4
Klebsiella pneumoniae [41] = test: Antimicrobial activity against CTX-M-2 producing Klebsiella pneumoniae with PFGE pulsotype H by Etest in presence of clavulanic acid; assay type: functional
In short: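 Etest strips used per manufacturer's instructions to read MICs of cefotaxime and ceftazidime, each with clavulanic acid, on clinical NICU K. pneumoniae outbreak isolates. Isolates were typed by XbaI PFGE using Tenover criteria and routinely grown in LB broth at 37°C.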

Klebsiella pneumoniae [42] = test: Antimicrobial activity against CTX-M-2 producing Klebsiella pneumoniae with PFGE pulsotype I by Etest in presence of clavulanic acid; assay type: functional; in short: as §1
Klebsiella pneumoniae [43] = test: Antimicrobial activity against CTX-M-2 producing Klebsiella pneumoniae with PFGE pulsotype J by Etest in presence of clavulanic acid; assay type: functional; in short: as §1
Escherichia coli [44] = test: Antimicrobial activity against CTX-M-2 and TEM-1 producing Escherichia coli transconjugants/transformants with PFGE pulsotype A by Etest in presence of clavulanic acid

CC(C)(O/N=C(\C(=O)N[C@@H]1C(=O)N2C(C(=O)[O-])=C(C[n+]3ccccc3)CS[C@H]12)c1csc(N)n1)C(=O)O [CEFTAZIDIME]
MIC (Klebsiella pneumoniae [1]): 6 µg/mL (≈ 11 µM)
MIC (Klebsiella pneumoniae [2]): 24 µg/mL (≈ 43.9 µM)
MIC (Klebsiella pneumoniae [3]): 4 µg/mL (≈ 7.32 µM)
MIC (Klebsiella pneumoniae [4]): 256 µg/mL (≈ 468 µM)
MIC (Klebsiella pneumoniae [5]): 8 µg/mL (≈ 14.6 µM)
MIC (Klebsiella pneumoniae [6]): 8 µg/mL (≈ 14.6 µM)
MIC (Klebsiella pneumoniae [7]): 12 µg/mL (≈ 22 µM)
MIC (Klebsiella pneumoniae [8]): 256 µg/mL (≈ 468 µM)
MIC (Klebsiella pneumoniae [9]): 4 µg/mL (≈ 7.32 µM)
MIC (Klebsiella pneumoniae [10]): 6 µg/mL (≈ 11 µM)
MIC (Escherichia coli [11]): 8 µg/mL (≈ 14.6 µM)
MIC (Escherichia coli [12]): 0.38 µg/mL
MIC (Escherichia coli [13]): 8 µg/mL (≈ 14.6 µM)
MIC (Escherichia coli [14]): 0.38 µg/mL
MIC (Klebsiella pneumoniae [15]): 8 µg/mL (≈ 14.6 µM)
MIC (Klebsiella pneumoniae [16]): 12 µg/mL (≈ 22 µM)
MIC (Klebsiella pneumoniae [17]): 8 µg/mL (≈ 14.6 µM)
MIC (Klebsiella pneumoniae [18]): > 256 µg/mL
MIC (Klebsiella pneumoniae [19]): 4 µg/mL (≈ 7.32 µM)
MIC (Klebsiella pneumoniae [20]): 16 µg/mL (≈ 29.3 µM)
MIC (Klebsiella pneumoniae [21]): 8 µg/mL (≈ 14.6 µM)
MIC (Klebsiella pneumoniae [22]): 8 µg/mL (≈ 14.6 µM)
MIC (Klebsiella pneumoniae [23]): 6 µg/mL (≈ 11 µM)
MIC (Klebsiella pneumoniae [24]): 12 µg/mL (≈ 22 µM)
MIC (Klebsiella pneumoniae [25]): 0.19 µg/mL
MIC (Klebsiella pneumoniae [26]): 0.25 µg/mL
MIC (Klebsiella pneumoniae [27]): 0.19 µg/mL
MIC (Klebsiella pneumoniae [28]): 0.19 µg/mL
MIC (Klebsiella pneumoniae [29]): 0.38 µg/mL
MIC (Klebsiella pneumoniae [30]): 0.38 µg/mL
MIC (Klebsiella pneumoniae [31]): 0.25 µg/mL
MIC (Klebsiella pneumoniae [32]): 0.19 µg/mL
MIC (Klebsiella pneumoniae [33]): 0.38 µg/mL
MIC (Klebsiella pneumoniae [34]): 0.5 µg/mL
MIC (Klebsiella pneumoniae [35]): 0.75 µg/mL
MIC (Klebsiella pneumoniae [36]): 0.38 µg/mL
MIC (Klebsiella pneumoniae [37]): 0.25 µg/mL
MIC (Klebsiella pneumoniae [38]): 0.75 µg/mL
MIC (Klebsiella pneumoniae [39]): 1.5 µg/mL
MIC (Klebsiella pneumoniae [40]): 1 µg/mL
MIC (Klebsiella pneumoniae [41]): > 4 µg/mL
MIC (Klebsiella pneumoniae [42]): 0.5 µg/mL
MIC (Klebsiella pneumoniae [43]): 0.75 µg/mL
MIC (Escherichia coli [44]): 0.19 µg/mL
